# Data from PubChem BioAssay AID743247 (Broad Institute, 2014).
# Where “and” joins values, the source holds several entries; their conditions need not be identical. Equal entries are not always repeated. The whole screen tested about 350,000 compounds, of which about 300 (0.086%) were called active. The sample holds actives, similar compounds and a random draw of the others, so the mix is not that of the screen.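 The calls were made as follows: active = mean inhibition across replicates of 30% or more, regardless of how many single replicates reach that level; inconclusive = mean under 30% yet at least half of replicates reach 30%; inactive = the rest.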
# Test: blockers of fibronectin fibrillogenesis by fibroblasts – AH1F cells, Alexa488-fibronectin fluorescence, plate reader, primary screen (AID 743247);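 also: positive control wells lacked labelled fibronectin entirely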
# Conditions: Alexa488-fibronectin deposition fluorescence, overnight, at 12.6 µM, active compounds read high
# Method in brief: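 Schedule: 1 h cell adhesion before compound, then overnight fibronectin incubation; test system: AH1F fibroblast monolayer depositing Alexa488-labelled fibronectin into matrix; quantity: 10000 AH1F cells per well; probe or stimulus: fluorescent fibronectin at 24 nM final; signal: fluorescence, ex 485 nm, em 525 nm; evaluation: percent inhibition as loss of matrix-bound fibronectin fluorescence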
row,SMILES,inhibition
1,C[C@@H]1COCc2cn(nn2)CC[C@H](C)C(=O)N1,-2.55% (inactive)
2,CC(=O)N1C[C@@H]2C(c3ccccc3)[C@H](C1)N2Cc1ccc(F)cc1 (stereo partly specified),-14.1% (inactive) and 0.287% (inactive)
3,CCC(=O)Nc1ccc2c(c1)C(=O)N(C)C[C@@H](OC)[C@@H](C)CN(C(=O)CN(C)C)[C@@H](C)CO2,2.05% (inactive)
4,CO[C@H]1CN(C)C(=O)c2ccc(NC(=O)Nc3ccccc3)cc2OC[C@@H](C)N(C(=O)CC2CC2)C[C@@H]1C,-8.75% (inactive)
5,Cc1cccc(-c2ccc(C3[C@H]4CNC[C@@H]3N4S(=O)(=O)c3ccccc3F)cc2)c1 (stereo partly specified),6.27% (inactive) and -0.776% (inactive)
6,O=C(C1CCCCC1)N1CC2(C1)[C@H](c1ccccc1)[C@H](CO)N2CC1CCCC1,-10.3% (inactive)
7,CCS(=O)(=O)Nc1ccc2c(c1)C(=O)N(C)[C@@H]1CC[C@@H](CC(=O)NC)O[C@H]1CO2,6.61% (inactive)
8,O=C(C[C@@H]1CC[C@@H](NC(=O)C2CC2)[C@@H](CO)O1)NCc1ccccc1Cl,-5.16% (inactive)
9,O=C(OCC(O)C(O)COC(=O)c1ccccc1)c1ccccc1 (stereo unspecified),2.45% (active)
10,CNC(=O)C[C@@H]1CC[C@@H]2[C@H](COc3ccc(NC(=O)c4cccs4)cc3C(=O)N2C)O1,-9.79% (inactive)
11,Cc1ccc(Nc2nnc(SCc3ccccc3)s2)cc1,30.3% (active)
12,Cc1ccc(Nc2nnc(SC(C)C(=O)NC3CC3)s2)cc1 (stereo unspecified),9.55% (inactive)
13,CCC(=O)Nc1ccc2c(c1)C(=O)N(C)C[C@H](OC)[C@@H](C)CN(Cc1nccs1)[C@H](C)CO2,8.21% (inactive)
14,COc1ccc(-c2ccc3c(c2)[C@@H]2[C@@H](CCN2C(=O)NC2CCCC2)[C@@H](CO)N3C)cc1,5.47% (inactive)
15,COc1ccccc1C#Cc1ccc([C@H]2[C@@H](C#N)N(C(=O)C3CCCCC3)[C@@H]2CO)cc1,-2.57% (inactive)
16,CC(=O)c1ccc(Nc2nc(C(N)c3ccccc3Cl)cs2)cc1 (stereo unspecified),-5.17% (inactive)
17,O=C(C1CCC1)N1CC2(C1)[C@H](c1ccccc1)[C@H](CO)N2Cc1nccs1,4.67% (inactive)
18,C[C@@H]1CC=CC[C@H](c2ccc(F)cc2)NC(=O)[C@@H](Cc2ccccc2)N(C)C(=O)c2ccccc2O1 (mixture of isomers),7.06% (inactive)
19,COc1ccc2c3c(n(C)c2c1)[C@H](CO)N(Cc1ccc(F)cc1)CC31CCN(C)CC1,8.27% (inactive)
20,CNC[C@H]1Oc2ccc(NC(=O)NC(C)C)cc2C(=O)N(C)C[C@@H]1C,-10.1% (inactive)
21,CN(C)CC(=O)N[C@@H]1CC[C@H](CCn2cc(C3CCCC3)nn2)O[C@H]1CO,5.53% (inactive)
